Source: PubChem
Sampled rows, rich in hits. Any-hit rate of the full collection: about 3.2%.
GPR7 antag – blocks human GPR7 receptor signaling | GPR7-expressing cells, fluorescence antagonist assay | inhibition, % at 4.4 µM | hit rate 1.1% among 290,000 | AID 1861; in the data active = inhibition above about 16%, passing the limit was not always enough;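 also: cells stimulated with the agonist NPW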
TRPN1 ag – agonists of zebrafish TRPN1 channel; activation, % at 3 µM; HEK293 zebrafish TRPN1-YFP, Fluo-8 calcium fluorescence; 100% = response to 87 µM carbachol; hit rate 0.18% among 220,000; AID 1424;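 active = activation above its plate's cutoff, the mean activation of test wells on that plate plus 3 SD, cut at about 19% in these data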
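Material: zebrafish TRPN1-YFP in HEK293 cells. Doses: one dose of 3 µM, 0.3% DMSO. Incubation: dye 1 h 37 °C plus 30 min RT. Measured by: intracellular calcium fluorescence with Fluo-8.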
OX1R antag-1 – OX1R (human) antagonism; O43613; OX1R-expressing cells, FRET antagonist read-out; inhibition, % at 6.6 µM; hit rate 1.8% among 330,000; AID 485270; in the data active = inhibition mostly above about 38%, no sharp cut-off; inactive = mostly below about 40%
CHO parental Ca – counter-screen for OX1R antagonists: effect in parental CHO cells. parental CHO-K1, ATP-induced calcium, Fluo-8 fluorescence. inhibition, % at 5.6 µM. hit rate 0.63% among 330,000. AID 463079;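 active = inhibition above that plate's mean sample inhibition plus 3 SD, cut at about 26% in these data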
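Assay system: untransfected parental CHO cell line. Also added: ATP agonist challenge. Dosing: one dose, 5.6 µM nominal. Measured by: Fluo-8 fluorescence. Read-out: % inhibition. Benchmarks: ATP wells versus no-ATP DMSO wells. Repeats: no replicates.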
TRPML3 agonist – agonists of human TRPML3 channel | Q8TDD5 | HEK293 TRPML3-YFP, Fluo-8 calcium fluorescence; 100% = the carbachol control signal | activation, % at 3 µM | hit rate 0.29% among 220,000 | AID 1448;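 active = activation above its plate's cutoff, the mean activation of the plate's test wells plus 3 SD, cut at about 12% in these data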
Target sequence (Q8TDD5 whole entry, looked up): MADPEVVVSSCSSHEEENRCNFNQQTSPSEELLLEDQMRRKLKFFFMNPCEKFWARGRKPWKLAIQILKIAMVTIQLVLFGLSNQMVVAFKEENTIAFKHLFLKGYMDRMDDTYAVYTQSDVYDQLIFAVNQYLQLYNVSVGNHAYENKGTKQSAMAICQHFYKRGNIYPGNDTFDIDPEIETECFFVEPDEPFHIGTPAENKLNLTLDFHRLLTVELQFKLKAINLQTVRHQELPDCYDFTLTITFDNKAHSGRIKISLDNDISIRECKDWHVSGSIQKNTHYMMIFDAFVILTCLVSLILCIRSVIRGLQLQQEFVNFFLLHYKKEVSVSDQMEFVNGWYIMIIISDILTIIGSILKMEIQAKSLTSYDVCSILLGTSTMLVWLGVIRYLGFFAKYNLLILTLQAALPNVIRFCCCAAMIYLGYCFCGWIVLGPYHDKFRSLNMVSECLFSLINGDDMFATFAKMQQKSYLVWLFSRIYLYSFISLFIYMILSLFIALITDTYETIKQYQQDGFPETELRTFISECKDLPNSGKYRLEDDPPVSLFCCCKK
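Material: TRPML3-YFP stable HEK293 cells | Dosing: One concentration, 3 µM nominal, 0.3% DMSO | Timing: 125 s total fluorescence read per well | Technique: Fluo-8 calcium dye fluorescence, ex 470-495, em 515-575 nm | Measure: Percent activation from peak-to-basal fluorescence ratio, scaled between DMSO and carbachol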
OX1R antag-2 – antagonists of human orexin 1 receptor; O43613; CHO/OX1R cells, Fluo-8 calcium fluorescence, orexin A; inhibition, % at 5 µM; hit rate 0.43% among 330,000; AID 434989;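 active = inhibition above its plate's threshold, mean inhibition of all tested compounds on the plate plus 3 SD, cut at about 37% in these data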
GPR7 antag conf – human GPR7 antagonism, confirmation assay | shares compounds with GPR7 antag | GPR7-expressing cells, calcium fluorescence antagonist mode | inhibition, % at 4.4 µM | hit rate 52% among 2,400 | AID 1952; in the data active = inhibition above about 24%;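 also: stimulated with the GPR7 agonist NPW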
MCHR1 antagonist – antagonizes human MCHR1, a GPR7 antagonist counter-screen | AID 2148 | shares compounds with GPR7 antag | inhibition, % at 4.4 µM | hit rate 62% among 2,400 | MCHR1-expressing cells, fluorescence antagonist assay; in the data active = inhibition above about 22%
A number is an active result; n = inactive; x = no result given.

SMILES | GPR7 antag | TRPN1 ag | OX1R antag-1 | CHO parental Ca | TRPML3 agonist | OX1R antag-2 | GPR7 antag conf | MCHR1 antagonist
COCC(C)N1CC(O)=C(c2nc(-c3ccc(Cl)cc3)cs2)C1=N (stereo unspecified) | n | n | n | n | n | n | x | x
S=C(NCC1CCCO1)N1CCN(c2nc(-c3ccc(Cl)cc3)cs2)CC1 (stereo unspecified) | 21.5 | n | n | n | n | n | 58.4 | 72.3
COCCOc1cc(-n2cccc2)c(Cl)cc1Cl | n | n | n | n | n | n | x | x
CC(C)C[C@H]1CN=C(Nc2ccccc2)N1CCCC1CCCC1 | 46 | x | n | n | x | n | 49 | 36
O=C(NCC1CC1)Nc1ccccc1F | 99 | x | n | n | x | n | n | n
Cc1ccc2nc3c(cc(C#N)c(=N)n3CCCN3CCOCC3)c(=O)n2c1 | n | n | x | x | n | x | x | x
COCCSc1ccccc1C(=O)Nc1ccncc1 | 57 | n | n | n | n | n | n | n
CCC(C)(C)NC(=O)c1cc(C(=O)OC)cc([N+](=O)[O-])c1 | n | n | n | n | n | n | x | x
COCCn1c(-c2cccs2)nc2nc3ccccc3nc21 | n | n | n | n | n | n | x | x
Brc1cccc(OCCn2ccnc2)c1 | 24 | n | n | n | n | n | n | n
O=C1Nc2ccc(Br)cc2C1(O)c1ccccc1 (stereo unspecified) | n | x | n | n | x | n | x | x
COC(=O)c1ccc(COc2cccc3c2CCN(Cc2ccccc2)C3=O)o1 | 29 | n | n | n | n | n | 31 | 57
NS(=O)(=O)c1ccc(CCNC(=O)COC(=O)CC(c2ccccc2)c2ccccc2)cc1 | 52 | n | n | n | n | n | n | 69
NC(=O)CC[C@H](NC(=O)c1ccc(F)cc1)C(=O)OCC(=O)Nc1ccc(N2CCOCC2)cc1 | n | n | n | n | n | n | x | x
C=CCc1cc(Cl)ccc1OCCOCCN(C)C | 39.9 | n | n | n | n | n | n | n
Cc1ccccc1N(CC(=O)NC1CCCCC1)C(=O)CCCC(=O)Nc1ccccn1 | 38 | x | n | n | x | n | 33 | n
CCCCn1c(=N)n(CC(O)c2ccccc2)c2ccccc21 (stereo unspecified) | 31.0 | n | n | n | n | n | n | n
COc1ccc(S(=O)(=O)NNC(=O)C(=O)NNc2ccccn2)cc1 | n | n | n | n | n | n | x | x
Nc1cccc(-c2nc3ccc(C(=O)c4ccccc4)cc3[nH]2)c1 | 43 | x | n | n | x | n | 27 | 63
CC(=O)Nc1ccc(NC(=O)CSc2ccc(-c3cccs3)nn2)cc1 | n | n | n | n | n | n | x | x
C[C@H](NC(=O)c1nc[nH]c1C(=O)NCCCCCN)C(=O)OCc1ccccc1 | x | x | n | n | x | n | x | x
COc1cc(CC(NC(C)=O)C(=O)NC2CCN(c3nc(OC)nc(OC)n3)CC2)cc(OC)c1 (stereo unspecified) | n | n | n | n | n | n | x | x
COc1cccc(NC(=O)COc2cccc3c2CCNC3=O)c1 | x | x | n | n | x | n | x | x
CC1=C(C)C(O)N(Cc2ccccc2)C1=O (stereo unspecified) | n | x | n | n | x | n | x | x
Cc1ccc(NC(=O)CSc2nnc(-c3ccncc3)n2C)cc1C | 83 | n | n | n | n | n | n | n
SMILES | GPR7 antag | TRPN1 ag | OX1R antag-1 | CHO parental Ca | TRPML3 agonist | OX1R antag-2 | GPR7 antag conf | MCHR1 antagonist
Cc1cc(C)n2nc(CCCO)nc2n1 | n | n | n | n | n | n | x | x
COc1cccc(CN2CCN(Cc3cc4ccccc4[nH]3)CC2CCO)c1 (stereo unspecified) | 67 | 28 | n | n | n | n | 79 | 81
Cc1ccc(/C=N/NC(=O)c2nnn(-c3nonc3N)c2CN(C)C)s1 | n | x | n | n | x | n | x | x
COc1ccc(N(CC(=O)NCCC2=CCCCC2)S(=O)(=O)c2ccccc2)cc1OC | n | n | n | n | n | n | x | x
CC1CN(c2oc(COc3ccc(Cl)cc3Cl)nc2C#N)CC(C)O1 (stereo unspecified) | 40.2 | n | n | n | n | n | 23.9 | 27.7
CN(C)CCN(C(=O)/C=C/c1cccs1)c1nc2ccc(Br)cc2s1 | 25 | x | n | n | x | n | 59 | 68
O=C(O)C1CCN(S(=O)(=O)c2cccc3nsnc23)CC1 | n | x | n | n | x | n | x | x
O=[N+]([O-])c1nn(-c2ccc3c(c2)OCCO3)n(O)c1=NC1CCN(Cc2ccccc2)CC1 | n | n | n | n | n | n | x | x
Cc1csc(NC(=O)CCCC(=O)O)c1-c1nc2ccccc2s1 | n | n | n | n | n | n | x | x
NC(=O)c1oc2ccccc2c1NC(=O)c1nc2ccccc2s1 | n | n | n | n | n | n | x | x
COC(=O)/C(=N/Nc1ccccc1C)Sc1nnc(C(O)c2ccccc2)n1-c1ccccc1 (stereo unspecified) | n | n | n | n | n | n | x | x
O=C(CSc1nc(O)cc(=O)n1C1CCCC1)Nc1cccc(Cl)c1Cl | 28 | n | n | n | n | n | n | n
COc1ccccc1OCC(=O)Nc1c2c(nn1-c1ccccc1)CS(=O)(=O)C2 | 23 | x | n | n | x | n | n | n
COc1cc(/C=C/c2nc3ccccc3c(=O)[nH]2)cc(OC)c1OC | n | x | n | n | x | n | x | x
CC(=O)c1ccc(C(=O)Nc2ccc3c(c2)C(=O)NC3=O)cc1 | 22.2 | x | n | n | x | n | n | n
Cc1nc(NCc2ccccn2)c2c3c(sc2n1)CCCC3 | 31.8 | n | n | n | n | n | 25.1 | 21.5
Cc1ccc(-n2nnnc2SCC(=O)Nc2ccc3c(c2)OCCO3)cc1C | 21.4 | n | n | n | n | n | n | n
CCOc1ccc([N+](=O)[O-])cc1CNC1CCCCCCC1 | 54 | x | n | n | x | n | 38 | n
CC1(C)CC(=O)C/C(=N/NC(=O)COc2ccc3ccccc3c2Br)C1 | 104 | x | n | n | x | n | n | n
CCOC(=O)c1sc(NC(=O)CC(C)c2ccccc2)nc1C (stereo unspecified) | 34 | x | n | n | x | n | 37 | 28
CCN1CCN(CCCNC(=O)c2ccc(/C=C3/Sc4ccccc4N(Cc4ccccc4F)C3=O)cc2)CC1 | n | n | n | n | n | n | x | x
O=C(NCc1ccccn1)C12CC3CC(CC(C3)C1)C2 | n | n | n | n | n | n | x | x
C/C(=N\NC(=O)c1ccc2c(c1)OCO2)c1ccc(NC(=O)CCCC(=O)O)cc1 | 21.6 | x | x | x | x | x | n | n
